# Rows were chosen to be rich in hits. Some 4.8% of all compounds tested hit in one or more screens of this group.
# T cruzi inh = T. cruzi replication inhibition; 1.4% of 300,000 active; T. cruzi beta-gal in NIH3T3, luminescence, 90 h; inhibition, % (no concentration beside the values);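 active means mean inhibition across valid replicates above about 55%, limit read from the data; inconclusive means mean below that limit but half or more replicates reach it; inactive means mean below it, under half of replicates reach it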;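 further: signal also drops with host cell toxicity which is not excluded here; higher percent means less beta-gal luminescence so fewer parasites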
#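 System – NIH/3T3 host cells with β-galactosidase reporter T. cruzi · Doses – single 50 nL compound addition per well in DMSO · Reagent – 5000 T. cruzi trypomastigotes/well · Medium – Low-serum DMEM with 2% FBS · Timing – ≥90 h infection period, 3 h prior cell attachment · Evaluation – parasite load inhibition, % · Technique – GalScreen luminescence, 60 min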
# GPR7 antagonist = antagonists of human GPR7 (neuropeptides B/W receptor 1); P48145; GPR7-expressing cells, fluorescence antagonist assay; inhibition, % at 4.4 µM; 1.1% of 290,000 active; AID 1861; in the data active means inhibition above about 16%, passing the limit was not always enough;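 further: cells stimulated with the agonist NPW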
# Target sequence (P48145 whole entry, looked up): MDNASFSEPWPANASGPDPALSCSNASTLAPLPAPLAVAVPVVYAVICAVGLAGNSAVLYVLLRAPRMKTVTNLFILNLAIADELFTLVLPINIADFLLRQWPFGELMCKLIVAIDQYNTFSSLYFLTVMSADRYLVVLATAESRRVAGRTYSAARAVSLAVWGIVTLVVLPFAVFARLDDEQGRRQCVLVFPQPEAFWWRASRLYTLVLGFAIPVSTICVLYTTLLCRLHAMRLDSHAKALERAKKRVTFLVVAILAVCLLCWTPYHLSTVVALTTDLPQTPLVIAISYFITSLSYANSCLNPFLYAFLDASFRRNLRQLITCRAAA
# Jurkat NFkB inh = lowers PMA/ionomycin-induced NF-kB signal in Jurkat cells; PMA/ionomycin-induced NF-kB luciferase reporter, luminescence; inhibition, % at 4 µM; 0.53% of 330,000 active; in the data active means inhibition above about 50%
# HSF1 inhib = HSF1 inhibition; activity change, negative = inhibition, % at 7.5 µM (by protocol); NIH3T3-HGL HSE-luciferase, MG132-induced, luminescence 8 h; hits give low values; 0.77% of 300,000 active;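 active means more than half of replicate wells show activity change below -50%, luminescence cut by over half; inconclusive means some wells, but at most half, below -50%; inactive means no replicate well below -50%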;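 further: luciferase reports HSF-1 transcriptional activity via heat shock element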
# 697 NFkB inh = lowers PMA/ionomycin-induced NF-kB signal in 697 B cells; 697 B-cell NF-kB luciferase reporter, 16 h; inhibition, % at 4 µM; 0.33% of 330,000 active; in the data active means inhibition above about 35%
# HSF1 activator = increases HSF-1 driven luciferase reporter signal; NIH3T3-HGL HSF-1 luciferase reporter, MG132, 8 h; 100% = twice DMSO control signal; activation, % at 9 µM; 1.7% of 300,000 active; AID 504408;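 active means mean replicate activation of at least 50% with a set share of replicates each reaching 50%; inconclusive means only one of those two conditions met; inactive means mean below 50% and too few replicates reaching it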
# A number is an active result; n = inactive; u = inconclusive; x = no result given.
SMILES,T cruzi inh,GPR7 antagonist,Jurkat NFkB inh,HSF1 inhib,697 NFkB inh,HSF1 activator
COc1cccc(CN(C)C(=O)c2cc(COc3ccc(-n4cncn4)cc3)on2)c1,n,n,n,n,n,n
Cc1ccccc1-c1cc(C(=O)Nc2sc(C)c(C)c2C(N)=O)c2ccccc2n1,n,n,n,n,n,n
C=C(C)COc1ccc(-c2nc(N)nc(C(F)(F)F)c2-c2ccc(OC)cc2)c(O)c1,56,n,n,n,n,n
OC(CNCc1cccc(Cl)c1)c1ccccc1 (stereo not given),n,n,n,n,n,72.5
CC(Oc1ccc(Cl)cc1Cl)C(=O)NNC(=O)c1ccncc1 (stereo not given),n,x,n,n,n,n
COc1ccc2[nH]c3c(c2c1)CCN1C(=O)C(CC(=O)NCCCn2ccnc2)C[C@H](C(=O)N2CCCCC2)[C@@]31C (stereo not given in full),x,x,x,x,n,x
O=C(CN(c1cccc(C(F)(F)F)c1)S(=O)(=O)c1ccc(Cl)c([N+](=O)[O-])c1)NCc1ccccc1Cl,n,n,n,n,n,66
COC(=O)Cn1c(O)c(N=NC(=O)CNC(=O)COc2cccc(C)c2)c2ccccc21,n,n,n,n,n,n
COc1ccc(NC(=O)C2CC2)cc1-n1cnnn1,n,n,n,-72,n,n
CCOC(=O)Cn1nc(C)c(NC(=O)COc2ccc([N+](=O)[O-])cc2)c1C,n,n,n,-53,n,n
COc1cc(CCCN2CCNC[C@@H]2Cc2ccc(O)cc2)cc(OC)c1OC,n,x,n,-55,n,n
Cc1cc(C)cc(OCC(=O)Nc2nc(-c3cccnc3)cs2)c1,n,n,n,-59,n,n
O=c1oc2ccc(Cl)cc2nc1/C=C(\O)c1cccs1,n,n,n,n,n,52
Cc1cc(C)n2nc(C(=O)N/N=C/c3ccc(Cl)cc3)nc2n1,n,n,n,n,n,n
COc1ccc2c(c1OC)C(=O)OC2Nc1nc(-c2ccc([N+](=O)[O-])cc2)cs1 (stereo not given),n,n,n,n,n,n
COc1ccc(S(=O)(=O)N2CCCC2CNC(=O)C(=O)Nc2ccc(F)cc2)cc1 (stereo not given),n,x,n,n,n,n
COc1ccc2[nH]c(-c3cccc(F)c3)cc(=O)c2c1,n,n,n,n,n,n
O=C(O)/C=C/C(=O)N(Cc1ccc2c(c1)OCO2)C1CC(=O)N(CCc2ccccc2)C1=O (stereo not given),n,n,n,n,n,n
CCn1c(=O)c(CCC(=O)N2CCN(c3ccccn3)CC2)c(C)c2c(C)nn(-c3cccc(C)c3)c21,58,n,n,n,n,n
CCCCN(C(=O)c1cccc(-n2cccc2)c1)c1c(N)n(Cc2ccccc2)c(=O)[nH]c1=O,n,x,n,n,n,n
CC(=O)Nc1ccc(NC(=O)Cc2ccc(-c3ccccc3)cc2)cc1,n,n,n,n,n,n
CCCCN(C(=O)COc1ccc(C)cc1OC)c1c(N)n(CCC)c(=O)[nH]c1=O,n,n,n,-69.1,n,n
CC(C)(C)c1ccc(OCC(=O)NN2Cc3ccccc3C2=N)cc1,n,n,n,n,n,91.9
Cc1csc2nc(CSc3ccc(Cl)cc3)cn12,n,n,n,n,n,67
CCn1cc(CN2CCCC(C(=O)c3ccc(-c4ccccc4)cc3)C2)cn1 (stereo not given),65.0,n,n,n,n,n
SMILES,T cruzi inh,GPR7 antagonist,Jurkat NFkB inh,HSF1 inhib,697 NFkB inh,HSF1 activator
Clc1ccccc1CN(Cc1ccco1)Cc1nnnn1C1CCCC1,n,n,n,n,n,69.4
CCCCOc1ccc(C(=O)NCC(=O)NCC(c2ccc(OC)cc2)N2CCCC2)cc1 (stereo not given),n,x,n,n,n,n
CC(C)Cc1nnc(NC(=O)c2cccc(S(=O)(=O)N3CCN(C)CC3)c2)s1,60,x,n,n,n,n
COc1ccc(C(=O)NC2CCN(CC(=O)Nc3cccc(OC)c3)CC2)cc1,n,n,n,n,n,n
Cc1cccc(OCC(=O)NCCNC(=O)c2ccco2)c1,n,n,n,n,n,n
N#CC12COC3(CCCCC3C1(C#N)C#N)OC2=N (stereo not given),n,n,n,n,n,n
Cc1ccc(C)c(S(=O)(=O)N2CCCCC2CCNC(=O)C(=O)NCCc2ccco2)c1 (stereo not given),n,x,n,n,n,53.7
Cc1ccc(N2CN(Cc3cccnc3)CNC2=S)cc1,u,n,n,n,n,n
O=C(NCC1CCCO1)C(c1cccs1)N(Cc1ccccc1Cl)C(=O)c1ccc(-c2ccccc2)[nH]1 (stereo not given),74,n,n,n,n,n
O=C(Nc1ccc(S(=O)(=O)N2CCOCC2)cc1)c1cc(-c2cc(Cl)ccc2O)n[nH]1,n,20,n,n,n,n
COC(=O)c1ccc(/C=C/c2nc3ccccc3c(=O)[nH]2)cc1,n,n,n,n,n,62
C=CCC(C(=O)OC)(C(=O)OC)c1ccc([N+](=O)[O-])cc1[N+](=O)[O-],59,n,n,n,n,n
Fc1ccc(Nc2nc3ccccc3s2)cc1,n,n,n,n,n,n
CCCn1ncc(CN2CCC(C(=O)Nc3cccc(-c4cccc(F)c4)c3)CC2)c1C,57.3,n,n,n,n,n
COc1ccc(/C(N)=N/OC(=O)CSc2ccccc2)cc1OC,n,n,n,n,n,62
Cc1nc2nc(C)c(CCC(=O)N3CCN(c4ccccn4)CC3)c(C)n2n1,n,n,n,n,n,n
Cc1ccc(C)c(N2N=C(C(=O)OCc3nnc(-c4cccs4)o3)CCC2=O)c1,x,x,n,x,n,x
O=C1OC(Nc2ccc(Cl)cn2)c2ccccc21 (stereo not given),n,n,n,n,n,n
O=C(NCc1ccco1)c1sc2ccccc2c1Cl,n,n,n,n,n,66.1
COc1ccc(-c2csc(NC3OC(=O)c4c3ccc(OC)c4OC)n2)cc1OC (stereo not given),n,n,n,n,n,60.0
O=C(CC(=O)c1ccccc1[N+](=O)[O-])c1ccccc1,n,x,n,-70,n,n
O=C(CCc1ccccc1)Nc1ccc(S(=O)(=O)NC2=NCCCCC2)cc1,x,x,n,x,n,x
CCOc1cc(/C=N/NC(=O)c2cc(-c3cccc(OC)c3)nc3ccccc23)ccc1O,n,x,n,n,n,n
COc1cc2c(c(OC)c1OC)-c1ccc(NC(=O)c3ccc(F)cc3)c(=O)cc1[C@@H](NC(C)=O)CC2,n,n,n,n,n,n
CCOc1cc(/C=N/NC(N)=S)cc(Br)c1OCc1ccccc1C,79,n,n,n,n,n
CC(C)(Cl)C1Cc2cc3ccc(=O)oc3cc2O1 (stereo not given),n,n,n,n,n,n

# Source: PubChem
